# Test results published in ChEMBL document CHEMBL4428033, “The Flavone Luteolin Inhibits Liver X Receptor Activation” (J Nat Prod, 2016).
# Active and inactive are the calls of the source. The calls are words filed in the database; no cut-off is given here.
# Key:
# [1] = biological target: T1, Oxysterols receptor LXR-alpha (Homo sapiens) (UniProt Q13133); test: Transactivation of human LXR-alpha at 10 to 50 uM after 22 hrs by cell based luciferase reporter gene assay
# T1 sequence (whole entry): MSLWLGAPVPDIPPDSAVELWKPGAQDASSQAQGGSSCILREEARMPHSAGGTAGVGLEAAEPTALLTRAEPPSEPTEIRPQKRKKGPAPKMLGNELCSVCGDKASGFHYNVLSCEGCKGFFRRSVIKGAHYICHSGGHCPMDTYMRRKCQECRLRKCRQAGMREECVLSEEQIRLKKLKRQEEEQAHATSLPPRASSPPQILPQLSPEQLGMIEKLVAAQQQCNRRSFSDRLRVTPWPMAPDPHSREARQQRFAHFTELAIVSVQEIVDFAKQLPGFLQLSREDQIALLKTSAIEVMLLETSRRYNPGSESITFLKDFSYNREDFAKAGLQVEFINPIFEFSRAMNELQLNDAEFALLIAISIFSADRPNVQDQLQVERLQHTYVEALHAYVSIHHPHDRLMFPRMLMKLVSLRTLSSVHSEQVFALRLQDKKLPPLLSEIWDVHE
# In short: (§1)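 Commercial LXRα or LXRβ luciferase reporter cells (nonhuman mammalian) kept in medium or given T0901317 0.01–10 μM, alone or with luteolin 10, 25 or 50 μM, for 22 h. Luminescence read per kit instructions, 500 ms read time. RLU plotted against log T0901317 concentration.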
# [2] = biological target: T2, Liver X receptor (Homo sapiens) (UniProt Q13133+P55055); test: Inhibition of T0901317-induced LXR-alpha/beta transactivation in human HepG2 cells assessed as reduction in SREBP-1c mRNA expression at 50 uM after 12 hrs by RT-PCR method; type: cell-based
# In short: (§2)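 HepG2 cells in low-glucose DMEM with 10% FBS, 37 °C, 5% CO2. Pretreated 1 h with T0901317 (0.01–10 μM, or 0.05 or 1 μM), or left in medium, then given luteolin 10, 25 or 50 μM for 12 h. Trizol RNA, SYBR-Green real-time RT-PCR for SREBP-1c, normalised to HPRT1. Pfaffl fold change versus medium control. Two independent experiments in duplicate, mean ± SEM.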
# [3] = biological target: T1, Oxysterols receptor LXR-alpha (Homo sapiens); test: Inhibition of T0901317-induced human LXR-alpha transcriptional activity at 10 uM after 22 hrs by cell based luciferase reporter gene assay; in short: as §1
# [4] = biological target: T2, Liver X receptor (Homo sapiens); test: Inhibition of T0901317-induced LXR-alpha/beta transactivation in human HepG2 cells assessed as reduction in SREBP-1c mRNA expression at 10 to 25 uM after 12 hrs by RT-PCR method; type: cell-based; in short: as §2
# [5] = biological target: T3, Oxysterols receptor LXR-alpha/beta (Mus musculus, UniProt Q9Z0Y9+Q60644); test: Transactivation of LXR-alpha/beta in mouse RAW264.7 cells assessed as upregulation of ABCA1 mRNA expression at 10 to 50 uM after 3 hrs by RT-PCR method; type: cell-based; settings: raw264.7, 3 h
# T3 sequence (Q9Z0Y9 whole entry): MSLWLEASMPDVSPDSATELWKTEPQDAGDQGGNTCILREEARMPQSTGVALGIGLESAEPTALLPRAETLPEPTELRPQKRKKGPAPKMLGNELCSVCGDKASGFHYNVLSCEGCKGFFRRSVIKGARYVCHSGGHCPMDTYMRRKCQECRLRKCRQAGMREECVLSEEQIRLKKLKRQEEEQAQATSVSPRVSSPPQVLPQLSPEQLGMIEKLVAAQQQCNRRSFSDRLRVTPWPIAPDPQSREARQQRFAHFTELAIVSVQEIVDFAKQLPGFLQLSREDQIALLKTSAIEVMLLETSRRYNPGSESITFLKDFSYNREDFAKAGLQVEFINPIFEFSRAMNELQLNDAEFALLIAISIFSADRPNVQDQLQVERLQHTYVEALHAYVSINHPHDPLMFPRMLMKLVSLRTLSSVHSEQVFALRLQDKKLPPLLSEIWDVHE
# T3 sequence (Q60644 whole entry): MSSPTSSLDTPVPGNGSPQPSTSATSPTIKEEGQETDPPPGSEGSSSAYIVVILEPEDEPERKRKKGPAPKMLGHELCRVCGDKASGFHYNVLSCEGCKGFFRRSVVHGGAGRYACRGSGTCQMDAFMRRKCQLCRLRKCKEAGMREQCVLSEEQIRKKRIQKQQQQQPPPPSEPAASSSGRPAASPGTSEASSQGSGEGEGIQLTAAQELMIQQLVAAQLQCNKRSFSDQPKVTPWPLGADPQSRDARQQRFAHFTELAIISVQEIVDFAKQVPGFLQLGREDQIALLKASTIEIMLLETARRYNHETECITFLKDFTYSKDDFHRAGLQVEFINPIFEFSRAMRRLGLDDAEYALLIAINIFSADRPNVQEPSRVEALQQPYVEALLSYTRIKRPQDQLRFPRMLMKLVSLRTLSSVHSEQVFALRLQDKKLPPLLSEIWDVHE
# In short: (§3)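 RAW 264.7 macrophages pretreated 1 h with T0901317 (0.01–10 μM, or 1 μM), or left in medium, then luteolin 10, 25 or 50 μM for 3 h. ABCA1 mRNA by SYBR-Green real-time RT-PCR, normalised to HPRT1. Pfaffl fold change versus medium control or the T0901317-treated sample. Three independent experiments in duplicate, mean ± SEM. One-way ANOVA with Dunnett's test.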
# [6] = biological target: T4, Oxysterols receptor LXR-beta (Homo sapiens) (UniProt P55055); test: Inhibition of T0901317-induced human LXR-beta transcriptional activity at 10 uM after 22 hrs by cell based luciferase reporter gene assay; in short: as §1
# T4 sequence (whole entry): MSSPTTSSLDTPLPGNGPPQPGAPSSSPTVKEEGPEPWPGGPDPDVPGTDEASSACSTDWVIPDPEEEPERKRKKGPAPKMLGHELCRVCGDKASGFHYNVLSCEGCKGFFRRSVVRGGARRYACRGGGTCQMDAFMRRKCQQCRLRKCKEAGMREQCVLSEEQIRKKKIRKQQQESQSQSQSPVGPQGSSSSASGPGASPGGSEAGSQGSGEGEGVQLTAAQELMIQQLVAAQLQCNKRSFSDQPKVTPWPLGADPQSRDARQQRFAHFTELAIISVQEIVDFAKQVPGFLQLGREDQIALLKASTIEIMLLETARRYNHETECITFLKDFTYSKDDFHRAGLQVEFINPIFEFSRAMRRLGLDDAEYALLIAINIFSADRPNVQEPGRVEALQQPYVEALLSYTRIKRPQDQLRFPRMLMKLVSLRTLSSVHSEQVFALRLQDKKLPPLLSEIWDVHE
# [7] = biological target: T5, Oxysterols receptor LXR-alpha/beta (Mus musculus) (UniProt Q9Z0Y9+Q60644); test: Inhibition of T0901317-induced LXR-alpha/beta transactivation in mouse RAW264.7 cells assessed as reduction in ABCA1 mRNA expression after 3 hrs by RT-PCR method; type: cell-based; in short: as §3
# HepG2 [8] = test: Cytotoxicity against human HepG2 cells assessed as reduction in cell viability at 10 to 50 uM after 12 hrs by MTT assay; type: cell-based; settings: hepg2, 12 h
# In short: (§4)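 Cells treated as in the RT-PCR assays (T0901317 pretreatment 1 h, then luteolin 10, 25 or 50 μM; 12 h for HepG2, 3 h for RAW 264.7). MTT added at 37 °C for 60 min (HepG2) or 15 min (RAW 264.7). Formazan dissolved in acidic 2-propanol and read at 570 nm, reference 620 nm.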
# RAW264.7 = test: Cytotoxicity against mouse RAW264.7 cells assessed as reduction in cell viability at 10 to 50 uM after 3 hrs by MTT assay; type: cell-based; settings: raw264.7, 3 h; in short: as §4
# Mus musculus [9] = test: Antihyperlipidemic activity in ethanol-induced steatosis C57BL/6 mouse model assessed as inhibition of serum triacylglycerol level at 50 mg/kg, po administered daily through oral gavage for 2 weeks by colorimetric method relative to control; type: functional; settings: C57BL/6, po, 336 h
# HepG2 [10] = test: Inhibition of T0901317-induced lipid accumulation in human HepG2 cells at 50 uM preincubated for 1 hr followed by T0901317 addition measured after 24 hrs by Oil Red-O dye based microscopic analysis; type: functional, cell-based
# In short: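 HepG2 cells preincubated 1 h with luteolin 25 or 50 μM, then T0901317 5 μM added for 24 h. Fixed in 4% paraformaldehyde for 20 min at room temperature. Stained with Oil Red-O (0.6% stock diluted 6:4 with water) for 45 min at room temperature, washed, then imaged by microscopy; absorbance recorded.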
# Liver X receptor = biological target: T6, Liver X receptor (Homo sapiens, UniProt Q13133+P55055); test: Transactivation of LXR-alpha/beta in human HepG2 cells assessed as upregulation of SREBP-1c mRNA expression at 10 to 50 uM after 12 hrs by RT-PCR method; type: cell-based; settings: hepg2, 12 h; in short: as §2
# T6 sequence (Q13133 whole entry): T1 sequence (whole entry)
# T6 sequence (P55055 whole entry): T4 sequence (whole entry)
# [11] = biological target: T1, Oxysterols receptor LXR-alpha (Homo sapiens); test: Inhibition of T0901317-induced human LXR-alpha transcriptional activity after 22 hrs by cell based luciferase reporter gene assay; in short: as §1
# [12] = biological target: T5, Oxysterols receptor LXR-alpha/beta (Mus musculus); test: Inhibition of T0901317-induced LXR-alpha/beta transactivation in mouse RAW264.7 cells assessed as reduction in ABCA1 mRNA expression at 25 uM after 3 hrs by RT-PCR method relative to control; type: cell-based; in short: as §3
# [13] = biological target: T5, Oxysterols receptor LXR-alpha/beta (Mus musculus); test: Inhibition of T0901317-induced LXR-alpha/beta transactivation in mouse RAW264.7 cells assessed as reduction in ABCA1 mRNA expression at 50 uM after 3 hrs by RT-PCR method relative to control; type: cell-based; in short: as §3
# [14] = biological target: T5, Oxysterols receptor LXR-alpha/beta (Mus musculus); test: Inhibition of T0901317-induced LXR-alpha/beta transactivation in mouse RAW264.7 cells assessed as reduction in ABCA1 mRNA expression at 10 uM after 3 hrs by RT-PCR method; type: cell-based; in short: as §3
# [15] = biological target: T4, Oxysterols receptor LXR-beta (Homo sapiens); test: Transactivation of human LXR-beta at 10 to 50 uM after 22 hrs by cell based luciferase reporter gene assay; in short: as §1
# [16] = biological target: T4, Oxysterols receptor LXR-beta (Homo sapiens); test: Inhibition of T0901317-induced human LXR-beta transcriptional activity after 22 hrs by cell based luciferase reporter gene assay; in short: as §1
# Mus musculus [17] = test: Antihyperlipidemic activity in ethanol-induced steatosis C57BL/6 mouse model assessed as inhibition of serum LDL cholesterol level at 50 mg/kg, po administered daily through oral gavage for 2 weeks by colorimetric method relative to control; type: functional; settings: C57BL/6, po, 336 h
smiles,measurement,setting,value
O=c1cc(-c2ccc(O)c(O)c2)oc2cc(O)cc(O)c12 [LUTEOLIN],Activity,[1],inactive
same,inhibition,[2],Active
same,inhibition,[3],inactive
same,inhibition,[4],inactive
same,Activity,[5],Not Active
same,inhibition,[6],inactive
same,inhibition,[7],Dose-dependent effect
same,Activity,HepG2 [8],Non-Toxic
same,Activity,RAW264.7,Non-Toxic
same,inhibition in vivo at 50 mg/kg,Mus musculus [9],22%
same,inhibition,HepG2 [10],Active
same,Activity,Liver X receptor,Not Active
same,inhibition,[11],Dose-dependent effect
same,inhibition,[12],41%
same,inhibition,[13],64%
same,inhibition,[14],inactive
same,Activity,[15],inactive
same,inhibition,[16],Dose-dependent effect
same,inhibition in vivo at 50 mg/kg,Mus musculus [17],52%
